Source: PubChem (several laboratories)
In the library only some 6.4% were active in any assay of this set; here they are far more common.
Jurkat tox 60K: cytotoxicity toward Jurkat T cells, primary screen, cytotoxicity control, cell-based, Jurkat E6.1, 60K MLSMR library; Jurkat E6.1 viability, ATP luminescence, 48 h; 56,000 tested, 1.2% active; AID 463, 2006; inhibition, % at 4 µM;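 active = inhibition above the mean inhibition of all tested compounds plus 3 SD, cut at about 28% in these data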
Ecoli WT expand: growth inhibitors of wild-type E. coli, primary screen, strain BW25113, expanded library, OD600 | OD600 absorbance | growth inhibition, % at 100 µM | 98,000 tested, 0.15% active;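 active = growth inhibition above about 50% at one test dose, limit read from the data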;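 also: growth measured after 20 h incubation at 37 °C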
Lung fibro prol: antiproliferative effect on LL 47 fibroblasts – human, LL 47 cells, CellTiter-Glo luminescence, primary screen | viability, % at 10 µM | 85,000 tested, 1.1% active | LL 47 human lung fibroblast viability, ATP luminescence; hits give low values;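 active = viability at or below 50% in the single dose screen; inactive = viability above 50%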;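 also: compound exposure lasted 72 h before the ATP readout; 100% = median luminescence of untreated cell-only wells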
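Material: Human LL 47 lung fibroblast cells | Input: 1,150 cells/well | Buffer or medium: IMEM plus 15% FBS | Compound dosing: 0.1% DMSO in all compound wells | Times: Overnight cell rest, 72 h compound treatment at 37 °C | Signal: CellTiter-Glo luminescence measuring cellular ATP | Measure: % viability versus median cells-only luminescence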
Ecoli tolC: growth inhibitors of E. coli tolC mutant, primary screen, strain BW25113 ΔtolC::kan, 384-well | OD615 | growth inhibition, % at 10 µM (by protocol) | 65,000 tested, 2.2% active | AID 573, 2007;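 active = growth inhibition at or above a cutoff equal to the mean over every tested compound plus 3 SD, cut at about 60% in these data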;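 also: growth measured after 20 h incubation at 37 °C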
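Doses: one dose of 10 µM final / Material: E. coli BW25113 ΔtolC::kan, tolC deletion mutant strain / Buffer or medium: LB with kanamycin 50 µg/mL / Evaluation: percent growth inhibition / Detection: optical density read at 615 nm / Incubation: 37 °C, 20 h exposure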
HUVEC prolif 384: inhibitors of HUVEC proliferation, primary screen, cell-based, 384-well; CellTiter-Glo luminescence, 72 h; hits give low values; viability, % at 10 µM (by protocol); 86,000 tested, 1.1% active;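 active = viability at or below 30%; inactive = viability above 30%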;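 also: 100% = median luminescence of DMSO-only cell control wells on each plate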
H69AR inhibit: proliferation blockers of H69AR lung cancer cells, primary screen, cell-based, human, 86K library | viability, % at 10 µM | 85,000 tested, 6% active | H69AR lung tumor viability, ATP luminescence, 72 h; hits give low values;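 active = viability at or below 40%; inactive = viability above 40%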;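 also: multidrug resistant small cell line overexpressing MRP-1 efflux transporter; 100% = mean luminescence of untreated control wells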
Active calls of the source: *; . = no result given.

SMILES | Jurkat tox 60K | Ecoli WT expand | Lung fibro prol | Ecoli tolC | HUVEC prolif 384 | H69AR inhibit
COc1ccc(NS(=O)(=O)c2ccc3oc4ccccc4c3c2)cn1 | 4 | -4 | 93 | 100* | 110 | 81
c1coc(-c2nc3c4c5c(sc4ncn3n2)CCCC5)c1 | 0 | -6 | 99 | 0 | 95 | 57
O=C(/C=C/c1ccccc1)NC(=S)Nc1ccc(N2CCOCC2)c(Cl)c1 | . | -15 | . | . | . | .
COc1cc(/C=N/NC(=Nc2ccc(C)cc2)c2nc3ccccc3s2)ccc1O | . | -8 | 82 | . | 88 | 35*
COC(=O)c1ccccc1NC(=O)N1c2ccccc2CC1C (centres undefined) | 1 | -1 | 94 | 95* | 90 | 65
CSC(=NS(=O)(=O)c1ccc(C)cc1)SC | -5 | -5 | . | -12 | 78 | 88
O=S1(=O)C=C(Sc2nnc(-c3ccccc3)o2)c2ccccc21 | 101* | -1 | . | 19 | 11* | 0.3*
Cc1ccc(SCCCn2cncn2)cc1 | 0 | 1 | 99 | -22 | 101 | 97
CN(c1cccc(Cl)c1)S(=O)(=O)c1cccc(C(=O)NC2=NCCS2)c1 | . | 6 | 100 | . | 89 | 40*
CCn1c(=O)cc(C(=O)OC)sc1=Nc1ccc(F)c(F)c1 | 10 | -1 | 16* | 15 | 56 | 0.7*
COc1ccccc1C1C=C(c2ccccc2)Nc2nnnn21 (centres undefined) | 80* | . | 61 | 7 | 69 | 11*
Cc1ccccc1-c1nc(-c2ccc(NC(=O)c3ccc4c(c3)OCO4)cc2)no1 | . | 0 | 20* | . | 39 | 28*
CC(=O)Nc1ccc(N2C(=O)CC(N3CC(C)OC(C)C3)C2=O)cc1 (centres undefined) | -2 | 7 | 100 | -20 | 97 | 96
Cc1ccc(C)c(N2CCN(S(=O)(=O)c3ccc4[nH]c(=O)c(=O)[nH]c4c3)CC2)c1 | 8 | -17 | 101 | 31 | 90 | 73
COc1ccc(-n2c(SCC(=O)Nc3sc4c(c3C#N)CCCC4)nnc2-c2ccccc2OC)cc1 | . | . | 104 | . | 84 | 92
COc1ccccc1N=c1scc(-c2ccc3c(c2)NC(=O)CO3)n1CC1CCCO1 (centres undefined) | 6 | 10 | 96 | 32 | 78 | 61
Cc1ccc(S(=O)(=O)N2CCN(S(=O)(=O)c3ccc(C)cc3)C2)cc1 | . | -3 | 98 | . | 90 | 85
CCCOCCOC(=O)c1[nH]c2c(c1C)C(=O)CC(c1cc(OC)ccc1OC)C2 (centres undefined) | 22 | -11 | 63 | 1 | 45 | 19*
CCc1nc2sc3ccccc3c(=O)c2c(=O)n1Cc1ccco1 | -4 | 3 | 96 | 91* | 89 | 71
CCCCOC(=O)Nc1cccc(C(=O)OCC)c1 | . | -2 | 103 | . | 96 | 85
CCOC(=O)N1CCN(S(=O)(=O)c2ccc(OCC)c3ccccc23)CC1 | 6 | -13 | 97 | 65* | 88 | 69
CCOc1ccc(S(=O)(=O)Nc2cc(Cl)ccc2O)cc1 | 9 | 33 | 96 | 67* | 80 | 17*
CN(C)/C=C1\C(=O)N(c2ccc(Cl)cc2)CS1(=O)=O | . | 0 | . | . | . | .
CC(NC(=O)c1cc(-c2ccc(Br)cc2)on1)c1ccccc1 (centres undefined) | -5 | -1 | 74 | 3 | 76 | 22*
CCOC(=O)c1nnn(-c2nonc2-n2cccc2)c1CN1CCC(C)CC1 | -2 | 4 | 92 | 70* | 109 | 85
SMILES | Jurkat tox 60K | Ecoli WT expand | Lung fibro prol | Ecoli tolC | HUVEC prolif 384 | H69AR inhibit
CCN1CCN(c2ncc(C(=O)Nc3cc(Cl)ccc3OC)c3ccccc23)CC1 | 11 | 0 | 68 | 0 | 19* | 12*
CC(=O)c1cccc(NC(=O)CCC2CCCC2)c1 | . | 8 | 103 | . | 92 | 90
O=C(CCS(=O)(=O)c1ccccc1)Nc1nc2c(s1)COc1ccccc1-2 | -6 | -6 | 50* | 19 | 58 | 2.0*
O=C(Nc1ncc2c(n1)CC(c1ccco1)CC2=O)c1ccccc1 (centres undefined) | -4 | 2 | 94 | -7 | 90 | 98
Cc1cc(NS(=O)(=O)c2ccc(NC(NC(=O)C(C(F)(F)F)C(F)(F)F)(C(F)(F)F)C(F)(F)F)cc2)no1 | . | . | 97 | . | 89 | 69
O=C(CS(=O)c1ccc(C(F)(F)F)cc1[N+](=O)[O-])Oc1ccc(Cl)cc1 (centres undefined) | . | -6 | 88 | . | 58 | 21*
